Twelve compounds from ChEMBL document CHEMBL3822433, “Discovery of N-(3-fluoro-4-methylsulfonamidomethylphenyl)urea as a potent TRPV1 antagonistic template” (Bioorg Med Chem Lett, 2016) can be followed below.

What all share (format): cell-based
For assay [1], the target named is T1, Transient receptor potential cation channel subfamily V member 1 (Homo sapiens, UniProt Q8NER1). The assay is described as follows: Agonist activity at human TRPV1 expressed in CHO cells assessed as 45Ca2+ uptake incubated for 5 mins by liquid scintillation counting analysis. The method in brief: (§1)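 Human TRPV1 heterologously expressed in CHO cells; 45Ca2+ uptake measured. Maximal response defined with saturating capsaicin (1 μM). Mean ± SEM of at least three experiments. Where shown, % agonism refers to test concentrations of 3–30 μM.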

The target in assay [2] is T1, Transient receptor potential cation channel subfamily V member 1. The assay is described as follows: Antagonist activity at human TRPV1 expressed in CHO cells assessed as inhibition of capsaicin-induced 45Ca2+ uptake incubated for 5 mins by liquid scintillation counting analysis.
For assay [3] the target is unchanged. The assay is described as follows: Displacement of [3H]-resiniferatoxin from human TRPV1 expressed in CHO cells incubated for 60 mins by scintillation counting analysis. The method in brief: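 Competition binding against [3H]-resiniferatoxin using human TRPV1 heterologously expressed in CHO cells; Ki reported. Mean ± SEM of at least three experiments.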
For assay [4] the target is unchanged. Briefly: Antagonist activity at human TRPV1 expressed in CHO cells assessed as inhibition of capsaicin-induced 45Ca2+ uptake preincubated for 30 mins prior to capsaicin challenge measured after 5 mins by liquid scintillation counting analysis. An outline of the steps:
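CHO cells heterologously expressing human TRPV1 were given a 30 min pre-incubation with antagonist before challenge with capsaicin (30 nM). Capsaicin-stimulated 45Ca2+ uptake was read out, and Ki(ant) was derived from dose-dependent inhibition, allowing for competition with capsaicin. Values are mean ± SEM, with n ≥ 3 experiments.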

Assay [5] shares this target. Briefly: Antagonist activity at human TRPV1 expressed in CHO cells assessed as inhibition of capsaicin-induced 45Ca2+ uptake preincubated for 15 mins prior to capsaicin challenge measured after 5 mins by liquid scintillation counting analysis. The method in brief:
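Human TRPV1 heterologously expressed in CHO cells; cells pre-incubated with antagonist for 15 min, then challenged with capsaicin (30 nM) and 45Ca2+ uptake measured. Dose-dependent inhibition was used to derive Ki(ant), correcting for capsaicin–antagonist competition. Values are mean ± SEM of at least three experiments.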

The target is the same in assay [6]. The assay is described as follows: Agonist activity at human TRPV1 expressed in CHO cells assessed as 45Ca2+ uptake at 3 to 30 uM incubated for 5 mins by liquid scintillation counting analysis. The method in brief: as §1
For assay [7] the target is unchanged. The assay is described as follows: Antagonist activity at human TRPV1 expressed in CHO cells assessed as inhibition of capsaicin-induced 45Ca2+ uptake at 3 to 30 uM incubated for 5 mins by liquid scintillation counting analysis.

T1 sequence (Q8NER1 whole entry): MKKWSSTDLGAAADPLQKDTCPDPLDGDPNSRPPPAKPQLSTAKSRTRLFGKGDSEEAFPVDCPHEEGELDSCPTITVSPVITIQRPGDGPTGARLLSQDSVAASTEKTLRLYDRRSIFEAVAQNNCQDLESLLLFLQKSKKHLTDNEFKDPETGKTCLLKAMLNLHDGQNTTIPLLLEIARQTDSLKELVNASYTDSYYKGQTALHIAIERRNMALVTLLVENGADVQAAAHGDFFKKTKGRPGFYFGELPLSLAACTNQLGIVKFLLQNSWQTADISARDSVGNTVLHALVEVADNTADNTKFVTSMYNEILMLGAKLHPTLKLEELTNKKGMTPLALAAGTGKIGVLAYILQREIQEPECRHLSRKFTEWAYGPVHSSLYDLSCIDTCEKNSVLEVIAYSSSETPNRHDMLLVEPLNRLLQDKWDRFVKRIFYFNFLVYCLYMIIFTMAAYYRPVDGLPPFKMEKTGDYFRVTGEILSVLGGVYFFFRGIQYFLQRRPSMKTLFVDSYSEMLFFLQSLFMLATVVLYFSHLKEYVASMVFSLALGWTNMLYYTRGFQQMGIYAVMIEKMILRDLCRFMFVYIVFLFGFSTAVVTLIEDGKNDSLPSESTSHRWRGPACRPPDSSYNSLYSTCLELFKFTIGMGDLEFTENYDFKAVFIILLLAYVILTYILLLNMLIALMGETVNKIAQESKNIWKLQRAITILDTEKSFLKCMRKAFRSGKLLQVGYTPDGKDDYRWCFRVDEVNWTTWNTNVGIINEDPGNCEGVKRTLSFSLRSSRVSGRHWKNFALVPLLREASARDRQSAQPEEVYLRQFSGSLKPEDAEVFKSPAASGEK

With `CC1CCN(c2nc(C(F)(F)F)ccc2CNC(=O)Nc2ccc(NS(C)(=O)=O)c(F)c2)CC1`, the EC50 entry in assay [1] was “Not Active”. Further, the Ki in assay [2] was found to be 149 nM; in assay [3] it was 83 nM.
As to `CC1CCN(c2nc(C(F)(F)F)ccc2CNC(=O)NC(C)c2ccc(NS(C)(=O)=O)c(F)c2)CC1` (stereo unspecified), the EC50 result in assay [1] is reported as “Not Active”. Besides, the Ki was 28.1 nM in assay [2] and 31.6 nM in assay [3].
Turning to `CC1CCN(c2nc(C(F)(F)F)ccc2CCNC(=O)C(C)c2ccc(NS(C)(=O)=O)c(F)c2)CC1` (stereo unspecified), the EC50 entry in assay [1] is given as “Not Active”. Moreover, the results for the inhibitory constant (Ki) in assay [2] and in assay [3] were 95 nM and 54 nM, respectively.
`CC1CCN(c2nc(C(F)(F)F)ccc2CNC(=O)NCc2ccc(CNS(C)(=O)=O)c(F)c2)CC1`: the EC50 entry in assay [1] is “Not Active”. Moreover, the Ki in assay [2] came to 199 nM; in assay [3], 410 nM.
The matching figures for `CC1CCN(c2nc(C(F)(F)F)ccc2CNC(=O)C(C)c2ccc(CNS(C)(=O)=O)c(F)c2)CC1` (stereo unspecified): “Not Active”, 27.6 nM and 230 nM.
As for `CC1CCN(c2nc(C(F)(F)F)ccc2CNC(=O)Nc2ccc(CNS(C)(=O)=O)c(F)c2)CC1`, in assay [1], the EC50 entry is “Not Active”. In addition, the results for the Ki in assay [2] and in assay [3] were 12.5 nM and 6.77 nM, respectively.
As for `Cc1cccc(N(C(=O)NCc2ccc(C(F)(F)F)nc2N2CCC(C)CC2)c2ccc(NS(C)(=O)=O)c(F)c2)c1`, in assay [1], the EC50 entry is “Not Active”. Further, the Ki in assay [4] worked out at 860 nM; in assay [5], 2200 nM; in assay [3] it was 490 nM.
Consider `CC1CCN(c2nc(C(F)(F)F)ccc2CNC(=O)N(C)c2ccc(NS(C)(=O)=O)c(F)c2)CC1`, for which the EC50 result in assay [1] is “Not Active”. Further, the inhibition constant (Ki) worked out at 59 nM in assay [2] and 1160 nM in assay [3].
Regarding `CC1CCN(c2nc(C(F)(F)F)ccc2CCNC(=O)Nc2ccc(NS(C)(=O)=O)c(F)c2)CC1`, the Activity in assay [6] amounted to 29%. Moreover, the inhibition constant Ki in assay [3] was determined as 210 nM. For the same compound, the inhibition in assay [7] came out at 49%.
`CC1CCN(c2nc(C(F)(F)F)ccc2CNC(=O)C(C)c2ccc(NS(C)(=O)=O)c(F)c2)CC1` (stereo unspecified): the EC50 entry in assay [1] is listed as “Not Active”.
Same read-out and setting: the same measure for `CC1CCN(c2nc(C(F)(F)F)ccc2CNC(=O)[C@@H](C)c2ccc(NS(C)(=O)=O)c(F)c2)CC1`: “Not Active”; for `CC1CCN(c2nc(C(F)(F)F)ccc2CNC(=O)NCc2ccc(NS(C)(=O)=O)c(F)c2)CC1`: “Not Active”.
